ChEMBL document CHEMBL1126893, “Synthesis and CLOGP correlation of imidooxy anticonvulsants” (J Med Chem, 1993)
Calls of active or inactive are those of the source.

Key:
[1] = system: Rattus norvegicus; test: Effective dose was measured in rat by subcutaneous pentylenetetrazole method by ip administration; NE= Not effective; type: functional, organism-based
[2] = system: Mus musculus; test: Time of peak effect of activity of compound was measured by both MES and sc Met test in mice; type: functional
Outline: (§1)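 Phase II quantification in mice after ip dosing. ED50 (scMet or MES) measured at the time of peak effect. TD50 (rotorod neurologic deficit) measured at the time of peak neurologic deficit. Medians and 95% confidence limits by the Litchfield-Wilcoxon method. Protective index = TD50/ED50. Time of peak effect determined in the MES or scMet test.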

[3] = system: Mus musculus; test: Time of peak effect of toxicity of compound was measured by both MES and sc Met test in mice; type: functional; outline: as §1
[4] = species: Mus musculus; test: TID20 was measured by MES test in mice; type: functional
Outline: (§2)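 Elevation of maximal (tonic extension) electroshock seizure threshold in male CF1 mice (23-34 g). Compound given ip as a 0.5% methylcellulose suspension at 60, 80 and 90 mg/kg, with testing at 0.5 h. Read-out is % elevation of threshold. TID20 is the dose raising the threshold by 20%.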

[5] = system: Mus musculus; test: Elevation of threshold for electroshock induced seizures in mice was measured by ip administration after 0.5 hr at the dose of 90 mg/kg; type: functional; details: route intraperitoneal; outline: as §2
[6] = species: Mus musculus; test: Protective index (TD50/ED50) value in MES test in mice; type: functional
[7] = system: Mus musculus; test: Elevation of threshold for electroshock induced seizures in mice was measured by ip administration after 0.5 hr at the dose of 60 mg /kg; type: functional; outline: as §2
[8] = system: Mus musculus; test: Effective dose was measured in mouse by maximal electroshock method by ip administration; 100-122; type: functional; outline: as §1
[9] = species: Mus musculus; test: Time of peak effect of toxicity of compound was measured by MES test in mice; type: functional; outline: as §1
[10] = species: Mus musculus; test: ED50 value of compound was expressed as dose protecting 50% of mice from tonic hind limb extension; type: functional; details: Hindlimb
Outline: (§3)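 Maximal electroshock test in male CF1 mice (23-34 g). Compound given as a 0.5% methylcellulose suspension ip or po, with testing at 0.5 h after several doses. Endpoint is protection from tonic hind limb extension.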

[11] = system: Mus musculus; test: Elevation of threshold for electroshock induced seizures in mice was measured by po administration after 0.5 hr at the dose of 400 mg/kg; 2/5; type: functional; outline: as §3
[12] = system: Mus musculus; test: Elevation of threshold for electroshock induced seizures in mice was measured by po administration after 0.5 hr at the dose of 200 mg/kg; 1/8; type: functional; outline: as §3
[13] = species: Mus musculus; test: Time of peak effect of activity of compound was measured by MES test in mice; type: functional; outline: as §1
[14] = system: Mus musculus; test: Elevation of threshold for electroshock induced seizures in mice was measured by po administration after 0.5 hr at the dose of 300 mg/kg; 2/8; type: functional; outline: as §3
[15] = system: Mus musculus; test: Elevation of threshold for electroshock induced seizures in mice was measured by ip administration after 0.5 hr at the dose of 80 mg /kg; type: functional; outline: as §2
[16] = system: Mus musculus; test: Effective dose was measured in mouse by subcutaneous pentylenetetrazole method by ip administration.; type: functional; outline: as §1
[17] = system: Mus musculus; test: Elevation of threshold for electroshock induced seizures in mice was measured by ip administration after 0.5 hr at the dose of 150 mg/kg; No. of mice protected/no tested 3/12; type: functional; details: route intraperitoneal
[18] = system: Mus musculus; test: Anticonvulsant activity was measured by subcutaneous pentylenetetrazole test on mice at 30 min at the dose of 300 mg/kg; number of animals protected/number of animals tested 1/1; type: functional
[19] = system: Mus musculus; test: Elevation of threshold for electroshock induced seizures in mice was measured by ip administration after 0.5 hr at the dose of 200 mg/kg; No. of mice protected/no tested 5/12; type: functional; details: route intraperitoneal
[20] = system: Mus musculus; test: Elevation of threshold for electroshock induced seizures in mice was measured by ip administration after 0.5 hr at the dose of 250 mg/kg; No. of mice protected/no tested 5/8; type: functional; details: route intraperitoneal
[21] = system: Mus musculus; test: Anticonvulsant activity was measured by maximal electroshock test on mice at 4 h at the dose of 300 mg/kg; number of animals protected/number of animals tested 1/1; type: functional
[22] = system: Mus musculus; test: Anticonvulsant activity was measured by rotarod toxicity test on mice at 30 min at the dose of 300 mg/kg; number of animals protected/number of animals tested 1/4; type: functional
[23] = system: Mus musculus; test: Anticonvulsant activity was measured by rotarod toxicity test on mice at 4 h at the dose of 300 mg/kg; number of animals protected/number of animals tested 0/2; type: functional
[24] = species: Mus musculus; test: Protective index (TD50/ED50) value in scMET test in mice; type: functional; outline: as §1
[25] = system: Mus musculus; test: Anticonvulsant activity was measured by maximal electroshock test on mice at 0.25 hr at the dose of 100 mg/kg; number of animals protected/number of animals tested 0/2; type: functional
[26] = system: Mus musculus; test: Anticonvulsant activity was measured by maximal electroshock test on mice at 30 min at the dose of 300 mg/kg; number of animals protected/number of animals tested 1/1; type: functional
[27] = system: Mus musculus; test: Effective dose was measured in mouse by maximal electroshock method by ip administration.; type: functional; outline: as §1
[28] = system: Mus musculus; test: Elevation of threshold for electroshock induced seizures in mice was measured by ip administration after 0.5 hr at the dose of 100 mg/kg; No. of mice protected/no tested 1/12; type: functional; details: route intraperitoneal
[29] = system: Mus musculus; test: Anticonvulsant activity was measured by subcutaneous pentylenetetrazole test on mice at 4 hr at the dose of 300 mg/kg; number of animals protected/number of animals tested 1/1; type: functional
[30] = system: Mus musculus; test: Anticonvulsant activity was measured by rotarod toxicity test on mice at 1 hr at the dose of 100 mg/kg; number of animals protected/number of animals tested 0/2; type: functional
[31] = system: Mus musculus; test: Anticonvulsant activity was measured by rotarod toxicity teston mice at 0.25 hr at the dose of 100 mg/kg; number of animals protected/number of animals tested 0/2; type: functional

## O=C1NC(=O)C(c2ccccc2)(c2ccccc2)N1 [PHENYTOIN]
[1]
  ED50: inactive
[2]
  TPE: 2 toxicity
[3]
  TPE: 2

## O=C1CC2(CCCC2)C(=O)N1OCc1ccccc1
[4]
  TID20: 71 mg/kg
[5]
  Elevation of threshold: 28%
[6]
  PI: >4.5
[7]
  Elevation of threshold: 14%
[8]
  ED50: 111 mg/kg
[9]
  TPE: 4 toxicity
[10]
  ED50: 494 mg/kg
[11]
  No. of mice protected/tested: 2
[12]
  No. of mice protected/tested: 1
[13]
  TPE: 0.25
[14]
  No. of mice protected/tested: 2
[15]
  Elevation of threshold: 26%

## O=C1CC2(CCCC2)C(=O)N1OCc1ccc(Cl)cc1Cl
[16]
  ED50: 190 mg/kg
[17]
  Protection: 25%
[6]
  PI: 1.5
[18]
  Ratio: 1
[19]
  Protection: 41.7%
[20]
  Protection: 62.5%
[21]
  Ratio: 1
[22]
  Ratio: 1
[10]
  ED50: 216 mg/kg
[23]
  Ratio: 0
[2]
  TPE: 1
[24]
  PI: 1.9
[25]
  Ratio: 0
[26]
  Ratio: 1
[27]
  ED50: 241 mg/kg
[28]
  Protection: 8.33%
[29]
  Ratio: 1
[30]
  Ratio: 0
[31]
  Ratio: 0
[3]
  TPE: 0.5
